This is an account of results in ChEMBL document CHEMBL1154734, “Small-sized human immunodeficiency virus type-1 protease inhibitors containing allophenylnorstatine to explore the S2' pocket” (J Med Chem, 2009).

In data set [1] the test system is Human immunodeficiency virus 1. Description: Antiviral activity against HIV1 3B infected in human MT4 cells assessed as inhibition of virus-induced cytopathic effect after 5 days by MTT assay. It counts as functional, organism-based. Particulars: Human immunodeficiency virus 1, 3B, MT4, 120 h. The essentials:
(§1)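 HIV-1 (IIIB or pNL4-3) inoculated into MT-4 cells. Cultures were treated with an equal volume of a 1% DMSO solution of compound at several concentrations plus 10% fetal bovine serum, then incubated 5 days at 37 °C in CO2, in triplicate. After MTT, optical density gave the percent cytopathic effect reduction. EC50 was fitted to a median-effect equation.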
(In general: Damage to the host cells serves as the signal in cytopathic effect assays.)

The target of data set [2] is Protease (Human immunodeficiency virus 1) (UniProt Q9YQ12). Description: Inhibition of HIV1 recombinant protease at 50 nM after 15 mins by fluorescence assay. The gist of the method:
(§2)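 Recombinant HIV-1 protease was assayed in MES–NaOH pH 5.5 with DTT, EDTA and NaCl, with inhibitor at 50 nM final (500 nM DMSO stock). The substrate was H-Lys-Ala-Arg-Val-Tyr-Phe(p-NO2)-Glu-Ala-Nle-NH2, and the reaction ran 15 min at 37 °C. It was stopped with 1 N HCl. The N-terminal fragment was quantified by RP-HPLC with fluorescence at ex 275/em 305 nm.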

Data set [3] has the same target. Description: Inhibition of HIV1 recombinant protease at 1 nM after 3 hrs by fluorescence assay.
The subject of data set [4] is Human immunodeficiency virus. As to the kind of experiment: Inhibition of recombinant HIV protease at 50 nM after 15 mins by fluorescence assay. The gist of the method:
as §2

In data set [5] the test system is Human immunodeficiency virus 1. As to the kind of experiment: Ratio of EC50 for HIV1 pNL4-3 infected in human MT4 cells in presence of 50% human serum to EC50 for HIV1 pNL4-3 infected in human MT4 cells in absence of human serum. It counts as functional. The gist of the method: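 HIV-1 pNL4-3 was inoculated into MT-4 cells, then test compound was added at several concentrations in 1% DMSO with 10% FBS. Cultures were incubated 5 days at 37 °C in CO2, in triplicate, and the cytopathic effect was read by MTT optical density. EC50 was fitted to a median-effect equation with and without 50% human serum. The serum binding effect is their ratio.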

In data set [6] the test system is Human immunodeficiency virus 1. As to the kind of experiment: Antiviral activity against HIV1 pNL4-3 infected in human MT4 cells assessed as inhibition of virus-induced cytopathic effect after 5 days by MTT assay in absence of human serum. It counts as functional, organism-based. To be noted: Human immunodeficiency virus 1, pNL4-3, MT4, 120 h. The essentials:
as §1

Data set [7] has as its system Human immunodeficiency virus 1. Description: Antiviral activity against HIV1 pNL4-3 infected in human MT4 cells assessed as inhibition of virus-induced cytopathic effect after 5 days by MTT assay in presence of 50% human serum. It counts as functional, organism-based. To be noted: Human immunodeficiency virus 1, pNL4-3, MT4, 120 h. The gist of the method:
(§3)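 MT-4 cells were infected with wild-type HIV-1 (IIIB or pNL4-3) in the presence of 50% human serum. Compound was added at several concentrations from a 1% DMSO solution, and cells were incubated 5 days at 37 °C in triplicate. Cytopathic effect reduction was read by MTT optical density, and EC50 was derived from a median-effect equation fit.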

Data set [8] can be described thus: Aqueous solubility in 0.1% TFA after 30 mins by RP-HPLC analysis. It counts as physicochemical. Particulars: 0.1% TFA in water.
For data set [9], the target named is Protease (Human immunodeficiency virus 1, UniProt Q9YQ12). As to the kind of experiment: Inhibition of HIV1 recombinant protease after 15 mins by fluorescence assay.
Sequence of Protease (Q9YQ12 whole entry): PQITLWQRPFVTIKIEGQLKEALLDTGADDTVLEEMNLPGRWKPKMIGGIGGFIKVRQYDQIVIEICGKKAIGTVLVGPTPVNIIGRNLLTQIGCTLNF
In data set [10] the test system is Human immunodeficiency virus 1. As to the kind of experiment: Antiviral activity against HIV1 pNL4-3 infected in human MT4 cells assessed as inhibition of virus-induced cytopathic effect after 5 days by MTT assay. It counts as functional, organism-based. To be noted: Human immunodeficiency virus 1, pNL4-3, MT4, 120 h. The gist of the method:
as §1

Data set [11] deals with Human immunodeficiency virus 1. As to the kind of experiment: Fold resistance, ratio of EC50 for indinavir-resistant HIV1 harboring L10R/M46I/L63P/V82T/I84V mutant protease infected in human MT4 cells to EC50 for HIV1 pNL4-3 infected in human MT4 cells. It is filed as functional. The essentials: (§4)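 MT-4 cells inoculated with HIV-1 wild-type pNL4-3 or indinavir-resistant IND-R, then given an equal volume of compound in 1% DMSO at several concentrations with 10% fetal bovine serum. Incubated 5 days at 37 °C in CO2, in triplicate. MTT read-out by optical density gave percent cytopathic-effect reduction; EC50 was fitted to a median-effect equation.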

Data set [12] has as its system Human immunodeficiency virus 1. Description: Antiviral activity against indinavir-resistant HIV1 harboring L10R/M46I/L63P/V82T/I84V mutant protease infected in human MT4 cells assessed as inhibition of virus-induced cytopathic effect after 5 days by MTT assay. It is filed as functional, organism-based. To be noted: Human immunodeficiency virus 1, MT4, 120 h. The gist of the method:
as §4

Data set [13] concerns Human immunodeficiency virus 1. As to the kind of experiment: Ratio of EC50 for HIV1 3B infected in human MT4 cells in presence of 50% human serum to EC50 for HIV1 3B infected in human MT4 cells in absence of human serum. It is filed as functional.
Data set [14] deals with Human immunodeficiency virus 1. As to the kind of experiment: Antiviral activity against HIV1 3B infected in human MT4 cells assessed as inhibition of virus-induced cytopathic effect after 5 days by MTT assay in absence of human serum. It is filed as functional, organism-based. To be noted: Human immunodeficiency virus 1, 3B, MT4, 120 h. The essentials: as §1
Data set [15] has as its system Human immunodeficiency virus 1. Description: Antiviral activity against HIV1 3B infected in human MT4 cells assessed as inhibition of virus-induced cytopathic effect after 5 days by MTT assay in presence of 50% human serum. It is filed as functional, organism-based. To be noted: Human immunodeficiency virus 1, 3B, MT4, 120 h. The essentials: as §3

≈ marks a conversion by molar mass, not a printed value.

Sequence of Protease (Human immunodeficiency virus 1) (Q9YQ12 as listed by the source): as the sequence (Q9YQ12 whole entry) above

The term EC50 denotes the concentration needed to bring the measured effect to its halfway point. For orientation: inhibition means the share of the control response that was lost under treatment. With `Cc1c(O)cccc1C(=O)N[C@@H](Cc1ccccc1)[C@H](O)C(=O)N1CSC(C)(C)[C@H]1C(=O)NCc1c(Cl)cccc1Cl`, the EC50 in data set [1] is 39 nM. Further, the inhibition in data set [2] is 98%; in data set [3] it was 66%.

For the molecule `Cc1cccc(Cl)c1CNC(=O)[C@H]1N(C(=O)[C@@H](O)[C@H](Cc2ccccc2)NC(=O)c2cccc(O)c2C)CSC1(C)C`, the EC50 in [1] was found to be 32 nM. In addition, the inhibition was determined as 99% in data set [2] and 77% in data set [3].

Take `Cc1c(O)cccc1C(=O)N[C@@H](Cc1ccccc1)[C@H](O)C(=O)N1CSC(C)(C)[C@H]1C(=O)N[C@@H](C)c1ccccc1`: the 50% effective concentration (EC50) in data set [1] was 79 nM. Also, the figures for the inhibition in [2] and in data set [3] were 95% and 31%, respectively.

Take `Cc1c(O)cccc1C(=O)N[C@@H](Cc1ccccc1)[C@H](O)C(=O)N1CSC(C)(C)[C@H]1C(=O)NC(C)(C)c1ccccc1`: the inhibition in data set [4] is 82%. In addition, the EC50 in [1] was found to be 123 nM.

What is called solubility is the dissolved amount per volume that the medium holds. Higher therefore signals much dissolved substance. With `C=C(C)CNC(=O)[C@H]1N(C(=O)[C@@H](O)[C@H](Cc2ccccc2)NC(=O)COc2c(C)cc(N)cc2C)CSC1(C)C`, the “Ratio EC50” value in data set [5] is 8.2. Further, the EC50 worked out at 10 nM in data set [6] and 82 nM in data set [7]. The same molecule showed a solubility at 0.5 h in [8] of 8480 µg/mL (≈ 14.9 mM). Besides, the inhibition was determined as 98% in data set [2] and 43% in data set [3].

As usually defined, the Ki is the equilibrium dissociation constant of an inhibitor or competing ligand from its target. Regarding `C=C(C)CNC(=O)[C@H]1N(C(=O)[C@@H](O)[C@H](Cc2ccccc2)NC(=O)c2cccc(O)c2C)CSC1(C)C`, the Ki in data set [9] was determined as 0.19 nM. In data set [10], the EC50 is 17 nM. In addition, in data set [2], the inhibition is 98%.

Take `Cc1cccc(C)c1CNC(=O)[C@H]1N(C(=O)[C@@H](O)[C@H](Cc2ccccc2)NC(=O)c2cccc(O)c2C)CSC1(C)C`: the inhibition constant (Ki) in data set [9] amounted to 0.0024 nM. The results for the inhibition in [2] and in [3] were 99% and 82%, respectively.

As to `Cc1c(O)cccc1CNC(=O)[C@H]1N(C(=O)[C@@H](O)[C@H](Cc2ccccc2)NC(=O)c2cccc(O)c2C)CSC1(C)C`, the “Ratio EC50” value in [11] is 1. In addition, the results for the half-maximal effective concentration (EC50) in data set [1], in data set [10] and in data set [12] were 120 nM, 162 nM and 155 nM, respectively. For the same molecule, the inhibition was found to be 95% in [2] and 41% in data set [3].

Turning to `Cc1c(F)cccc1CNC(=O)[C@H]1N(C(=O)[C@@H](O)[C@H](Cc2ccccc2)NC(=O)c2cccc(O)c2C)CSC1(C)C`, in data set [1], the EC50 amounted to 56 nM. Also, the values for the inhibition in data set [2] and in [3] were 97% and 53%, respectively.

Regarding `Cc1c(O)cccc1C(=O)N[C@@H](Cc1ccccc1)[C@H](O)C(=O)N1CSC(C)(C)[C@H]1C(=O)NCc1c(F)cccc1Cl`, in data set [11], the “Ratio EC50” value was determined as 6.3. The EC50 in data set [1] came out at 32 nM; in data set [10], 25 nM; in data set [12], 157 nM. Besides, the inhibition in data set [2] turned out to be 97%; in data set [3] it was 50%.

For `Cc1ccccc1CNC(=O)[C@H]1N(C(=O)[C@@H](O)[C@H](Cc2ccccc2)NC(=O)c2cccc(O)c2C)CSC1(C)C`, the “Ratio EC50” value in data set [11] turned out to be 1.7. In data set [9], the Ki worked out at 0.031 nM. In addition, the EC50 in data set [1] turned out to be 33 nM; in data set [10] it was 60 nM; in [12], 100 nM. For the same molecule, the inhibition came out at 99% in [2] and 72% in data set [3].

In the case of `Cc1c(O)cccc1C(=O)N[C@@H](Cc1ccccc1)[C@H](O)C(=O)N1CSC(C)(C)[C@H]1C(=O)NCc1c(F)cccc1F`, in data set [1], the EC50 amounted to 51 nM. Moreover, the inhibition amounted to 91% in data set [2] and 24% in [3].

Turning to `Cc1cc(N)cc(C)c1OCC(=O)N[C@@H](Cc1ccccc1)[C@H](O)C(=O)N1CSC(C)(C)[C@H]1C(=O)NC1CCCC1`, the “Ratio EC50” value is 5 in data set [13] and 4.9 in data set [11]. For the same molecule, the EC50 in data set [10] is 620 nM; in data set [14] it was 373 nM; in data set [15] it was 1900 nM; in data set [12] it was 3010 nM. In data set [8], this molecule gave a solubility at 0.5 h of 7480 µg/mL (≈ 12.8 mM). Moreover, the inhibition in data set [2] stood at 90%.
